PvdQ inh – P. aeruginosa PvdQ acylase inhibitors, primary screen, biochemical, fluorescence, plate reader and imaging, single point | PvdQ acylase [Pseudomonas aeruginosa LESB58] | purified PvdQ acylase | inhibition, % at 10 µM | 340,000 compounds, 0.063% hits; in the data active = inhibition above about 30%, passing the limit was not always enough; inconclusive = no clear call, values can overlap the other calls;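 note: 0% = vehicle neutral wells and 100% = reference inhibitor wells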
VIM-2 inhibitor – VIM-2 metallo-beta-lactamase inhibitors, primary screen, biochemical, epi-absorbance readout, Pseudomonas aeruginosa enzyme | AID 1527, 2009 | 290,000 compounds, 0.89% hits | inhibition, % at 5.6 µM | purified VIM-2, nitrocefin hydrolysis, epi-absorbance fluorescence;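 active = inhibition above the mean of all tested compounds plus 3 SD, cutoff set per screening run, cut at about 7.5% in these data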;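 note: red hydrolysis product quenches plate fluorescence so inhibitors raise well fluorescence; 0% = enzyme with DMSO and 100% = DMSO without enzyme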
IMP-1 inh-1 – IMP-1 metallo-beta-lactamase inhibitors, primary screen, biochemical, epi-absorbance readout, Pseudomonas aeruginosa enzyme | purified IMP-1, nitrocefin hydrolysis, epi-absorbance fluorescence | metallo-beta-lactamase IMP-1 (Pseudomonas aeruginosa) | AID 1556, 2009 | inhibition, % at 5.6 µM | 290,000 compounds, 0.45% hits;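 active = inhibition above the mean plus 3 SD of all compounds in the same screening run, cut at about 4.5% in these data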;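 note: 0% = IMP-1 with DMSO and 100% = DMSO wells lacking enzyme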
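System: Purified recombinant IMP-1 metallo-beta-lactamase enzyme | Measured by: Fluorescence quenching readout, ex 480/em 530 nm | Replication: Singlicate | Incubation: 15 min preincubation plus 25 min reaction at 25 °C | Evaluation: Percent inhibition from optical density relative to buffer-blank wells | Benchmarks: DMSO with and without IMP-1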
PLC-beta3 inh – human PLC-beta3 inhibitors, primary screen, biochemical, fluorescence | Purified PLC-beta3, fluorogenic substrate | AID 720704, 2013 | 370,000 compounds, 0.18% hits | inhibition, % at 12.2 µM; in the data active = inhibition above about 11%;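 note: 0% = median of compound wells on plate and 100% = full blocker control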
PLCg1 inh – PLC-gamma1 enzyme inhibitors, primary screen, biochemical, fluorescence, purified enzyme; AID 720700, 2013; 1-phosphatidylinositol 4,5-bisphosphate phosphodiesterase gamma-1 (Homo sapiens), P19174; 370,000 compounds, 0.84% hits; fluorogenic substrate; inhibition, % at 12.2 µM
IMP-1 inh-2 – IMP-1 metallo-beta-lactamase inhibitors, confirmation, selectivity assay for selective VIM-2 inhibitor project, biochemical, epi-absorbance readout, triplicate; inhibition, % at 5.6 µM; shares compounds with VIM-2 inhibitor; 1,300 tested, under 10 active; AID 1856, 2009; purified IMP-1, nitrocefin hydrolysis, epi-absorbance fluorescence; call rule not given here;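 note: 0% = enzyme with vehicle and 100% = vehicle without enzyme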
VIM-2 FRET inh – VIM-2 inhibitors in FRET format, confirmation, artefact control for selective VIM-2 inhibitor project, biochemical, epi-absorbance artifact exclusion | shares compounds with VIM-2 inhibitor | purified VIM-2, CCF2 FRET substrate hydrolysis | inhibition, % at 5.6 µM | 1,300 compounds, 23% hits;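 active = inhibition above the mean of all tested compounds plus 3 SD, cut at about 19% in these data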;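 note: 0% = VIM-2 plus DMSO and 100% = no enzyme wells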
TEM-1 counter – TEM-1 serine beta-lactamase inhibitors, counter-screen for VIM-2 inhibitor project, biochemical, epi-absorbance, HTS | AID 1866, 2009 | Purified TEM-1, nitrocefin hydrolysis, epi-absorbance fluorescence | 1,300 compounds, 3% hits | shares compounds with VIM-2 inhibitor | inhibition, % at 5.6 µM;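 active = inhibition above that campaign's mean inhibition plus 3 SD, cut at about 0.46% in these data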;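 note: 0% = TEM-1 with DMSO and 100% = TEM-1 with 100 µM potassium clavulanate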
VIM-2 confirm 2 – VIM-2 metallo-beta-lactamase inhibitors, confirmation, biochemical, epi-absorbance, hits shared with IMP-1 screen. 1,300 compounds, 96% hits. purified VIM-2, nitrocefin hydrolysis. shares compounds with VIM-2 inhibitor. inhibition, % at 5.6 µM;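 active = inhibition of the VIM-2 beta-lactamase enzyme above about 11% from the earlier first-round screen, limit read from the data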;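 note: 0% = VIM-2 with DMSO and 100% = buffer wells without enzyme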
PLCg1 ctr – PLC-gamma1 enzyme inhibitors, counter-screen for PLC-beta3 inhibitor project, biochemical, fluorescence | shares compounds with PLCg1 inh | purified PLC-gamma1, fluorogenic substrate | inhibition, % at 12.3 µM | 3,300 compounds, 3.1% hits | AID 743258, 2014
PLCb3 confirm – PLC-beta3 inhibitor confirmation, biochemical, fluorescence, purified enzyme | shares compounds with PLCg1 inh | 3,300 compounds, 1% hits | fluorogenic substrate fluorescence | inhibition, % at 12.3 µM; in the data active = inhibition above about 11%
* marks the source's active call; other numbers are inactive results; ? = inconclusive; · = no result shown. In the library only some 2% were active in any assay of this set; here they are far more common. Cut-off read from the data, not from the text of the source, unless noted: active = inhibition above about 9.5%; inactive = the rest.

SMILES | PvdQ inh | VIM-2 inhibitor | IMP-1 inh-1 | PLC-beta3 inh | PLCg1 inh | IMP-1 inh-2 | VIM-2 FRET inh | TEM-1 counter | VIM-2 confirm 2 | others
COc1ccccc1C(=O)COC(=O)/C=C/c1ccccc1 | 5 | 13* | -2 | -3 | 9.6* | -4 | 29* | -2 | 18* | PLCg1 ctr=-6;PLCb3 confirm=-12
CC1CCN(C(=S)Nc2ccc(SC(F)F)cc2)CC1 | 14 | -4 | -1 | 4 | 11* | · | · | · | · | PLCg1 ctr=-1;PLCb3 confirm=-5
O=C(OCc1cn(Cc2cccc(F)c2)nn1)N1CCOCC1 | · | · | · | 1 | 2 | · | · | · | ·
CCOC(=O)c1cc(-c2ccncc2)nc2c1c(C)nn2-c1ccccn1 | -11 | 42* | -2 | -386 | -337 | -3 | -11 | -7 | 58*
Cc1ccc(C(=O)OCCc2c(C)[nH]n(-c3ccccc3)c2=O)cc1 | -2 | 0 | -2 | -1 | -2 | · | · | · | ·
COc1ccc(-n2c(SCc3nc4ccccc4[nH]3)nc3ccccc3c2=O)cc1 | · | · | · | -12 | -6 | · | · | · | ·
O=C(O)c1cccc2c1C(=O)c1ccccc1-2 | 2 | 14* | 0 | -7 | -1 | -4 | 31* | -6 | 17*
COc1cc(CCNc2ccc3nnc(-c4ccccc4)n3n2)cc(OC)c1OC | 3 | 19* | -2 | -8 | -4 | -2 | 0 | -1 | 22*
COc1ccc(OC)c(CN2C(=O)CSCCC2(C)c2nnnn2C2CCCC2)c1 (stereo unspecified) | · | · | · | 2 | -3 | · | · | · | ·
Oc1ccc(/C=N/n2c(-c3ccccc3)n[nH]c2=S)cc1Br | -9 | 8 | -4 | -10 | -3 | · | · | · | ·
COc1ccccc1N1CCN(Cc2cc(Br)c(O)c3ncccc23)CC1 | 3 | 24* | -4 | 1 | -4 | -3 | 2 | -6 | 7
COc1ccc2nc3cc(Cl)ccc3c(Nc3cc(CN4CCCC4)c(O)c(CN4CCCC4)c3)c2n1 | · | 21* | -6 | -30 | -25 | -5 | -12 | -10 | 33*
Brc1cc2c(cc1/C=N/Nc1nc3ccccc3s1)OCO2 | -15 | -2 | -1 | 0 | 2 | · | · | · | ·
Cc1c(OCC(=O)Nc2cccnc2)ccc2c3c(c(=O)oc12)CCC3 | -8 | 24* | -2 | -5 | 2 | -4 | -1 | -16 | 35*
O=C(O)C(C(=O)O)=C1C2CC3CC(C2)CC1C3 | -15 | 39* | -3 | 1 | 11* | -1 | 64* | -3 | 48* | PLCg1 ctr=-2;PLCb3 confirm=-5
NC(=Nc1cccc(F)c1)NC(=O)OCc1ccccc1 | · | · | · | 3 | 0 | · | · | · | ·
COC(=O)[C@]12C[C@H](CC(=O)NCCCCc3ccccc3)C(=O)N(CCC3=CCCCC3)C1=C[C@H](C(C)(C)C)O[C@@H]2C | · | · | · | 0 | -2 | · | · | · | ·
O=C(NCc1ccccc1Cl)C1CCCN(c2nc3ccccc3o2)C1 (stereo unspecified) | · | · | · | -5 | -1 | · | · | · | ·
O=C(c1ccccc1)c1ccc(OCC(O)CN2CCN(S(=O)(=O)N3CCCCC3)CC2)cc1 (stereo unspecified) | -11 | 0 | -2 | 1 | 3 | · | · | · | ·
CC(=O)N1C[C@@H](CO)[C@@H](N(C)C(=O)Nc2cccc3ccccc23)C[C@H]1c1ccccc1 | · | · | · | -100 | -72 | · | · | · | ·
CCOC(=O)C1C2C=CC3(CN(Cc4ccccc4)C(=O)C13)O2 (stereo unspecified) | -20 | -2 | -3 | -5 | 0 | · | · | · | ·
CCN1CCCC1CNC(=O)CCc1nc(-c2ccc(C)cc2)no1 (stereo unspecified) | -5 | -3 | -2 | 1 | 10* | · | · | · | · | PLCg1 ctr=4;PLCb3 confirm=-3
CC(COc1cccc2ccccc12)CN1CCN(C)CC1 (stereo unspecified) | -6 | 22* | -2 | 2 | -1 | -2 | 2 | -6 | 48*
CCN1CCN(C(=O)C2CCC(=O)N(Cc3cccc(C(F)(F)F)c3)C2)CC1 (stereo unspecified) | -3 | 27* | -1 | -4 | -1 | -4 | -1 | -6 | 2
CC(O)CNc1ccc(-c2n[nH]c(=O)c3ccccc23)cc1[N+](=O)[O-] (stereo unspecified) | 3 | 20* | -3 | 2 | 1 | -3 | -3 | -7 | 34*
SMILES | PvdQ inh | VIM-2 inhibitor | IMP-1 inh-1 | PLC-beta3 inh | PLCg1 inh | IMP-1 inh-2 | VIM-2 FRET inh | TEM-1 counter | VIM-2 confirm 2 | others
COP(N)(=O)C(CC(C)C)NC(=O)OCc1ccccc1 (stereo unspecified) | · | · | · | 1 | -1 | · | · | · | ·
CN(C)CCCNc1nc(-c2ccc(Cl)cc2)nc2ccccc12 | -15 | 1 | -3 | -8 | -1 | · | · | · | ·
Cc1cc(OCC(=O)Nc2cccnc2)c2c(C)cc(=O)oc2c1 | -16 | 21* | -1 | -84 | -48 | -3 | -3 | -8 | 33*
COc1ccc(CN2C(C(=O)NCC(C)C)CSCCS2(=O)=O)cc1 (stereo unspecified) | · | · | · | 2 | -1 | · | · | · | ·
CN(C)[C@H]1CCN(c2ccc3c(c2)OCCCN(C2CC2)S3(=O)=O)C1 | · | · | · | -3 | -3 | · | · | · | ·
CCN1CCN(CCCNC(=O)c2cc3cc4ccc(OC)cc4nc3o2)CC1 | -16 | 3 | -2 | · | · | · | · | · | ·

Screening data: PubChem BioAssay, several laboratories
